Test results reported in ChEMBL document CHEMBL4680254, “Design, synthesis and discovery of 2(1H)-quinolone derivatives for the treatment of pulmonary fibrosis through inhibition of TGF-β/smad dependent and independent pathway” (Eur J Med Chem, 2020).
The source made the active and inactive calls. The calls are words filed in the database; no cut-off is given here.

Legend:
[1] = Tmax in Sprague-Dawley rat at 5 mg/kg, iv; type: ADME, organism-based; conditions: in vivo
Summary of the method: (§1)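 Rats were given a single 5 mg/kg dose intravenously or orally, and plasma concentration–time curves were followed. t1/2, tmax, AUC0-t and oral bioavailability (n = 5) were derived from these curves.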

NRK-49F [2] = experiment: Inhibition of TGF-beta induced p38 phosphorylation in rat NRK-49F cells at 20 to 40 uM pretreated with compound for 1 to 2 hrs followed by TGF-beta stimulation for 1 hr by Western blot analysis; type: cell-based; conditions: dose 20-40 µM, time 2-3 hrs
Summary of the method: (§2)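 NRK-49F cells were pretreated with or without compound (20 and 40 µM) for 1 or 2 h, then stimulated with TGF-β 5 ng/mL for 1 h. Lysates were made in RIPA with PMSF and protease inhibitors, and 30–40 µg protein was run on 10–12% SDS-PAGE and moved to PVDF. Blots were probed for phospho- and total Smad2, Smad3, p38 and ERK1/2, with GAPDH as loading control and ECL detection.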

[3] = Effect on total Smad3 expression in TGFbeta-stimulated rat NRK-49F at 20 to 40 uM preincubated for 1 to 2 hrs followed by TGF-beta stimulation and measured after 1 hr by Western blot analysis; conditions: dose lower 20 µM, time lower 2 hrs, dose upper 40 µM, time upper 3 hrs; summary of the method: as §2
[4] = Effect on total Smad2 expression in TGFbeta-stimulated rat NRK-49F at 20 to 40 uM preincubated for 1 to 2 hrs followed by TGF-beta stimulation and measured after 1 hr by Western blot analysis; conditions: dose lower 20 µM, time lower 2 hrs, dose upper 40 µM, time upper 3 hrs; summary of the method: as §2
[5] = target: Mothers against decapentaplegic homolog 2 (Rattus norvegicus) (UniProt O70436); experiment: Inhibition of TGF-beta induced SMAD2 phosphorylation in rat NRK-49F cells at 20 to 40 uM pretreated with compound for 1 to 2 hrs followed by TGF-beta stimulation for 1 hr by Western blot analysis; type: cell-based; conditions: dose 20-40 µM, time 2-3 hrs; summary of the method: as §2
Mus musculus [6] = experiment: Anti-fibrotic activity in C57BL/6 mouse model of bleomycin-induced lung fibrosis assessed as reduction in collagen deposition by measuring hydroxyproline content in lung at 100 mg/kg, po administered for […] starting from day 8 post bleomycin treatment; type: functional, organism-based; conditions: time 14.0 day
Summary of the method: (§3)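 In the bleomycin mouse model (male C57BL/6, 8 weeks, 3 U/kg intratracheal in saline, n=10 per group), daily oral dosing ran days 1–30 or days 8–21. Right lungs were dried, acid hydrolysed, filtered and brought to pH 6.5–8.0. Hydroxyproline was read by chloramine-T spectrophotometry with a kit.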

Mus musculus [7] = experiment: Anti-fibrotic activity in C57BL/6 mouse model of bleomycin-induced lung fibrosis assessed as suppression of smad3 phosphorylation level in lung at 50 to 100 mg/kg, po administered for 30 days starting from day 1 post bleomycin treatment by immunohistochemistry staining based microscopic analysis; type: functional, organism-based; conditions: dose 50-100 mg/kg, time 30.0 day
Summary of the method: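 Male C57BL/6 mice, 8 weeks, got intratracheal bleomycin 3 U/kg in 0.075 mL saline, then daily oral dosing days 1–30. Left lungs were formalin-fixed (10%, 24 h) and paraffin-embedded; 5 µm sections were incubated with antibody at 4 °C overnight for immunohistochemistry of phospho-Smad3 and imaged by microscopy.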

NRK-49F [8] = experiment: Inhibition of TGF-beta-induced collagen-1 protein expression in rat NRK-49F cells at 20 to 40 uM incubated for 24 hrs by Western blotting analysis; type: functional, cell-based; conditions: dose 20-40 µM
[9] = Oral bioavailability in Sprague-Dawley rat at 5 mg/kg; type: ADME, organism-based; conditions: in vivo; summary of the method: as §1
[10] = Half life in Sprague-Dawley rat at 5 mg/kg, iv; type: ADME, organism-based; conditions: in vivo; summary of the method: as §1
[11] = target: Mitogen-activated protein kinase 1 and 3 (ERK2 and ERK1) (Rattus norvegicus) (UniProt P63086+P21708); experiment: Inhibition of TGF-beta induced ERK1/2 phosphorylation in rat NRK-49F cells at 20 to 40 uM pretreated with compound for 1 to 2 hrs followed by TGF-beta stimulation for 1 hr by Western blot analysis; type: cell-based; conditions: dose 20-40 µM, time 2-3 hrs; summary of the method: as §2
[12] = Tmax in Sprague-Dawley rat at 5 mg/kg, po; type: ADME, organism-based; conditions: in vivo; summary of the method: as §1
[13] = AUC (0 to t) in Sprague-Dawley rat at 5 mg/kg, iv; type: ADME, organism-based; parameters: dose 5 mg/kg; conditions: in vivo
Summary of the method: (§4)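 Rats received a single 5 mg/kg dose, either intravenously or orally. AUC0-t was derived from plasma concentration–time curves after that one dose. n = 5 per the reported oral data.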

[14] = target: Mothers against decapentaplegic homolog 3 (Rattus norvegicus) (UniProt P84025); experiment: Inhibition of TGF-beta induced SMAD3 phosphorylation in rat NRK-49F cells at 20 to 40 uM pretreated with compound for 1 to 2 hrs followed by TGF-beta stimulation for 1 hr by Western blot analysis; type: cell-based; conditions: dose 20-40 µM, time 2-3 hrs; summary of the method: as §2
Mus musculus [15] = experiment: Anti-fibrotic activity in C57BL/6 mouse model of bleomycin-induced lung fibrosis assessed as protection of alveolar tissue structure at 100 mg/kg, po administered for […] starting from day 8 post bleomycin treatment by hematoxylin and eosin staining based microscopic analysis; type: functional, organism-based; conditions: time 14.0 day
Summary of the method: (§5)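 Male C57BL/6 mice, 8 weeks old, n=10 per group; lung fibrosis from one intratracheal instillation of bleomycin 3 U/kg in 0.075 mL saline, saline-only controls. Daily oral dosing days 1–30 (prevention) or days 8–21 (treatment). Left lungs fixed in 10% formalin 24 h, paraffin-embedded, 5 µm sections stained with H&E (also Masson's trichrome) and examined by microscopy.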

Mus musculus [16] = experiment: Anti-fibrotic activity in C57BL/6 mouse model of bleomycin-induced lung fibrosis assessed as reduction in inflammatory cell infiltration at 50 to 100 mg/kg, po administered for 30 days starting from day 1 post bleomycin treatment by hematoxylin and eosin staining based microscopic analysis; type: functional, organism-based; conditions: dose 50-100 mg/kg, time 30.0 day; summary of the method: as §5
Mus musculus [17] = experiment: Anti-fibrotic activity in C57BL/6 mouse model of bleomycin-induced lung fibrosis assessed as protection of alveolar tissue structure at 50 to 100 mg/kg, po administered for 30 days starting from day 1 post bleomycin treatment by hematoxylin and eosin staining based microscopic analysis; type: functional, organism-based; conditions: dose 50-100 mg/kg, time 30.0 day; summary of the method: as §5
[18] = Effect on total p38 expression in TGFbeta-stimulated rat NRK-49F at 20 to 40 uM preincubated for 1 to 2 hrs followed by TGF-beta stimulation and measured after 1 hr by Western blot analysis; type: tissue-based; conditions: dose lower 20 µM, time lower 2 hrs, dose upper 40 µM, time upper 3 hrs; summary of the method: as §2
L929 = experiment: Antimigratory activity in mouse L929 cells assessed as inhibition of TGF-beta-induced cell migration at 10 uM incubated for 24 hrs by wound healing assay; type: functional, cell-based
Summary of the method: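 Mouse L929 fibroblasts (MEM, 10% FBS, 37 °C, 5% CO₂) were grown to confluence and scratched with a pipette tip to a 100 µm wound. They were then kept in serum-free medium with or without TGF-β 5 ng/ml and compound 10 µM for 24 h. Wounds were imaged by light microscopy at 0, 12 and 24 h.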

[19] = Effect on total […] expression in TGFbeta-stimulated rat NRK-49F at 20 to 40 uM preincubated for 1 to 2 hrs followed by TGF-beta stimulation and measured after 1 hr by Western blot analysis; conditions: dose lower 20 µM, time lower 2 hrs, dose upper 40 µM, time upper 3 hrs; summary of the method: as §2
NRK-49F [20] = experiment: Inhibition of TGF-beta-induced collagen accumulation in rat NRK-49F cells at 10 uM incubated for 2 days by PSR staining based microscopic analysis relative to control; type: functional; conditions: 48 h, time 2 day
Summary of the method: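 NRK-49F cells were grown 3 days in DMEM with 5% FBS, then 2 days in DMEM with 1% ITS. Next came 2 days with TGF-β 5 ng/ml plus or minus compound 10 µM. Cells were fixed in 4% paraformaldehyde and stained 4 h with 0.1% Picrosirius Red, then rinsed with acetic acid. Dye was eluted with 0.1 M NaOH and OD read at 540 nm. Inhibition = […] ×100%, in triplicate.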

Mus musculus [21] = experiment: Anti-fibrotic activity in C57BL/6 mouse model of bleomycin-induced lung fibrosis assessed as survival rate at 50 mg/kg, po administered for […] starting from day 8 post bleomycin treatment; type: functional, organism-based; conditions: time 14.0 day
Summary of the method: (§6)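 Survival was followed in male C57BL/6 mice (8 weeks, n=10 per group) after one intratracheal bleomycin dose of 3 U/kg in 0.075 mL saline. Oral dosing was daily, days 1–30 (prevention) or days 8–21 (treatment), with survival curves plotted.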

[22] = AUC (0 to t) in Sprague-Dawley rat at 5 mg/kg, po; type: ADME, organism-based; parameters: dose 5 mg/kg; conditions: in vivo; summary of the method: as §4
[23] = Cytotoxicity against rat NRK-49F cells assessed as cell survival rate at 10 uM incubated for 72 hrs by MTT assay; type: cell-based; conditions: read-out: Activity
Summary of the method: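 NRK-49F cells were seeded at 0.5×10^5 cells/ml, cultured overnight, then exposed to compound 10 µM for 72 h. MTT was added and incubated 4 h, formazan dissolved in DMSO and absorbance read. Survival = (treated − zero)/(blank − zero) A ×100%, done in triplicate.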

Mus musculus [24] = experiment: Anti-fibrotic activity in C57BL/6 mouse model of bleomycin-induced lung fibrosis assessed as survival rate at 50 to 100 mg/kg, po administered for 30 days starting from day 1 post bleomycin treatment; type: functional, organism-based; conditions: dose 50-100 mg/kg, time 30.0 day; summary of the method: as §6
NRK-49F [25] = experiment: Inhibition of TGF-beta-induced alpha-SMA protein expression in rat NRK-49F cells at 20 to 40 uM incubated for 24 hrs by Western blotting analysis; type: functional, cell-based; conditions: dose 20-40 µM
[26] = Half life in Sprague-Dawley rat at 5 mg/kg, po; type: ADME, organism-based; conditions: in vivo; summary of the method: as §1
Mus musculus [27] = experiment: Anti-fibrotic activity in C57BL/6 mouse model of bleomycin-induced lung fibrosis assessed as reduction in collagen deposition by measuring hydroxyproline content in lung at 50 to 100 mg/kg, po administered for 30 days starting from day 1 post bleomycin treatment; type: functional, organism-based; conditions: dose 50-100 mg/kg, time 30.0 day; summary of the method: as §3
Mus musculus [28] = experiment: Anti-fibrotic activity in C57BL/6 mouse model of bleomycin-induced lung fibrosis assessed as protection of alveolar tissue structure at 50 mg/kg, po administered for 30 days starting from day 1 post bleomycin treatment by hematoxylin and eosin staining based microscopic analysis; type: functional, organism-based; conditions: time 30.0 day; summary of the method: as §5
Mus musculus [29] = experiment: Anti-fibrotic activity in C57BL/6 mouse model of bleomycin-induced lung fibrosis assessed as reduction in inflammatory cell infiltration at 50 mg/kg, po administered for 30 days starting from day 1 post bleomycin treatment by hematoxylin and eosin staining based microscopic analysis; type: functional, organism-based; conditions: time 30.0 day; summary of the method: as §5
Mus musculus [30] = experiment: Anti-fibrotic activity in C57BL/6 mouse model of bleomycin-induced lung fibrosis assessed as protection of alveolar tissue structure at 50 mg/kg, po administered from day 8 to day 21 post bleomycin treatment by hematoxylin and eosin staining based microscopic analysis; conditions: time 14.0 day
Mus musculus [31] = experiment: Anti-fibrotic activity in C57BL/6 mouse model of bleomycin-induced lung fibrosis assessed as reduction in collagen deposition by measuring hydroxyproline content in lung at 50 mg/kg, po administered for […] starting from day 8 post bleomycin treatment; type: functional, organism-based; conditions: time 14.0 day; summary of the method: as §3
Mus musculus [32] = experiment: Anti-fibrotic activity in C57BL/6 mouse model of bleomycin-induced lung fibrosis assessed as survival rate at 50 mg/kg, po administered for 30 days starting from day 1 post bleomycin treatment; type: functional, organism-based; conditions: time 30.0 day; summary of the method: as §6
Mus musculus [33] = experiment: Anti-fibrotic activity in C57BL/6 mouse model of bleomycin-induced lung fibrosis assessed as reduction in collagen deposition by measuring hydroxyproline content in lung at 50 mg/kg, po administered for 30 days starting from day 1 post bleomycin treatment; type: functional, organism-based; conditions: time 30.0 day; summary of the method: as §3

Chain of Mothers against decapentaplegic homolog 3 (Rattus norvegicus) (P84025 whole entry, looked up): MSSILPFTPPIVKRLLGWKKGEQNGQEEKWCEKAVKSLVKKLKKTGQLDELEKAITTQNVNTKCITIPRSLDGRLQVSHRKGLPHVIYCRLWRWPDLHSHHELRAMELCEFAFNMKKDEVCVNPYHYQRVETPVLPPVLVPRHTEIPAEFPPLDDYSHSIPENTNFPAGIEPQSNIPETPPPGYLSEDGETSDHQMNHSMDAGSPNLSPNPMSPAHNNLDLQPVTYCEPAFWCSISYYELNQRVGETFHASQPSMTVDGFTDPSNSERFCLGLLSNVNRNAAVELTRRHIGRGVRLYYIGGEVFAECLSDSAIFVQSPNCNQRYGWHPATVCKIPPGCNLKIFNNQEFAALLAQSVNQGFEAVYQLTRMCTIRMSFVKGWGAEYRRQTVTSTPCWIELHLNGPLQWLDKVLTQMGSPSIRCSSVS
Chain of Mothers against decapentaplegic homolog 2 (Rattus norvegicus) (O70436 whole entry): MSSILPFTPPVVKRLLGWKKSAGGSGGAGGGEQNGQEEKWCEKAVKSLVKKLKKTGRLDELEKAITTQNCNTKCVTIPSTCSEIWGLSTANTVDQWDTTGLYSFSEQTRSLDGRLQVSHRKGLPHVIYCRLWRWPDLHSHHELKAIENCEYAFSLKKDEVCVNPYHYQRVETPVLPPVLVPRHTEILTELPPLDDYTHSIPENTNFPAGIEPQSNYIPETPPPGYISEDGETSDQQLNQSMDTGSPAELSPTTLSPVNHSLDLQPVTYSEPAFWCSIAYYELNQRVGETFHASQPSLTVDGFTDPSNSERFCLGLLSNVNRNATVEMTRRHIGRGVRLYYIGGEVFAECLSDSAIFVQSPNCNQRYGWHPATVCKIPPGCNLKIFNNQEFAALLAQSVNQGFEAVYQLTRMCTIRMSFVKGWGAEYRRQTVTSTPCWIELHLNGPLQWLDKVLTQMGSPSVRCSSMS
Chain of Mitogen-activated protein kinase 1 and 3 (ERK2 and ERK1) (Rattus norvegicus) (P21708 whole entry, looked up): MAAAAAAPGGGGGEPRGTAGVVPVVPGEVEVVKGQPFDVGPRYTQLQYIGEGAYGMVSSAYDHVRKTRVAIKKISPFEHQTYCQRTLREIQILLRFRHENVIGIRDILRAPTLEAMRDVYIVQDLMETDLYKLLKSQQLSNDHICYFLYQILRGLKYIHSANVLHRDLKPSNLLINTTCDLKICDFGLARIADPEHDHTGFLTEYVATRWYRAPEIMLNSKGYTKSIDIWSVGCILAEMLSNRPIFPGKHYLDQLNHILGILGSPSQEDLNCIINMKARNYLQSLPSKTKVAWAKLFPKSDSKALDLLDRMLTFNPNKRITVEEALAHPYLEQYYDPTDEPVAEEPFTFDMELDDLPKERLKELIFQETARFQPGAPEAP
Chain of Mitogen-activated protein kinase 1 and 3 (ERK2 and ERK1) (Rattus norvegicus) (P63086 whole entry, looked up): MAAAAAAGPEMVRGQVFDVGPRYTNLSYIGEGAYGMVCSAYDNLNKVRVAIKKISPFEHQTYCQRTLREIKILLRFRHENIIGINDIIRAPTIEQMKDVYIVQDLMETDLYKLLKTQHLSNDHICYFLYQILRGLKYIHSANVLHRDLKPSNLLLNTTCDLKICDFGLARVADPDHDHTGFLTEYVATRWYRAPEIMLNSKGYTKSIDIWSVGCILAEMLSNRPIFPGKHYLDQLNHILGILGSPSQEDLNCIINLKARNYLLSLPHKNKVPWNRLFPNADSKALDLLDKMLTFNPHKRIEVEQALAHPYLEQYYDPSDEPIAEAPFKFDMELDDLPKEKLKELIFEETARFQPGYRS

Q: What does the source list for `O=C(CN1CCN(C(=O)C2CC2)CC1)Nc1ccc(Oc2cc(=O)[nH]c3ccccc23)c(F)c1`?
A: Tmax [1]: 4.8 min; inhibition (NRK-49F [2]): Active; Activity [3]: Non-Toxic; Activity [4]: Non-Toxic; inhibition [5]: Dose-dependent effect; Activity (Mus musculus [6]): Active; Activity (Mus musculus [7]): Active; inhibition (NRK-49F [8]): Active; bioavailability [9]: 41.5%; half-life [10]: 4.39 h; inhibition [11]: Active; Tmax [12]: 4.33 h; AUC(0-t) [13]: 13100 ng·h/mL; inhibition [14]: Dose-dependent effect; Activity (Mus musculus [15]): Active; Activity (Mus musculus [16]): Active; Activity (Mus musculus [17]): Active; Activity [18]: Non-Toxic; inhibition (L929): Active; Activity [19]: Non-Toxic; inhibition at 10 µM (NRK-49F [20]): 87.5%; Activity (Mus musculus [21]): Active; AUC(0-t) [22]: 5460 ng·h/mL; viability at 72 h, 10 µM [23]: 97.5%; Activity (Mus musculus [24]): Active; inhibition (NRK-49F [25]): Active; half-life [26]: 3.5 h; Activity (Mus musculus [27]): Active

Q: What does the source list for `COC(=O)c1ccc2c(c1)NC(=O)/C2=C(\Nc1ccc(N(C)C(=O)CN2CCN(C)CC2)cc1)c1ccccc1` [NINTEDANIB]?
A: Activity (Mus musculus [28]): Active; inhibition (NRK-49F [8]): Active; bioavailability [9]: 12%; Activity (Mus musculus [29]): Active; Activity (Mus musculus [30]): inactive; inhibition (L929): Active; inhibition at 10 µM (NRK-49F [20]): 95.5%; Activity (Mus musculus [31]): inactive; Activity (Mus musculus [32]): Active; Activity (Mus musculus [33]): Active; inhibition (NRK-49F [25]): Active
